# Experimental data from ChEMBL document CHEMBL1154123, “Targeted isolation and structure elucidation of stilbene glycosides from the bark of Lysidice brevicalyx Wei guided by biological and chemical screening” (J Nat Prod, 2008).
# What was measured:
# [1] = Antioxidant activity against ferrous ion-induced lipid peroxidation in liver microsomes assessed as inhibition rate at 10 uM by TBA method in presence of cysteine; type: functional; set-up: scale not given: the % may be the effect or the level left; details: Microsome
# Method in brief: (§1)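 Liver microsomal protein (1.0 mg in 1 mL 0.1 M PBS, pH 7.4) incubated with […] cysteine and test sample at 37 °C for 15 min; peroxidation initiated with 0.05 mM FeSO4. Stopped with 20% trichloroacetic acid, centrifuged, supernatant heated with 0.67% TBA 10 min at 100 °C. MDA read at 532 nm; inhibition rate calculated against Fe2+-cysteine and solvent-only controls. Vitamin E positive control.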
# [2] = Antioxidant activity against ferrous ion-induced lipid peroxidation in liver microsomes assessed as inhibition rate at 100 uM by TBA method in presence of cysteine; type: functional; set-up: scale not given: the % may be the effect or the level left; details: Microsome; method in brief: as §1
Structure (SMILES),Activity [1],Activity [2]
C[C@@H]1O[C@@H](O[C@H]2[C@H](Oc3cc(O)cc(/C=C/c4ccc(O)cc4)c3)OC[C@@H](O)[C@@H]2O)[C@H](O)[C@H](O)[C@H]1O,6%,67%
OC[C@H]1O[C@@H](Oc2cc(O)cc(/C=C/c3ccc(O)cc3)c2)[C@H](O)[C@@H](O)[C@@H]1O,29%,100%
C[C@@H]1O[C@@H](O[C@H]2[C@H](Oc3cc(O)cc(/C=C\c4ccc(O)cc4)c3)O[C@H](CO)[C@@H](O)[C@@H]2O)[C@H](O)[C@H](O)[C@H]1O,11%,10%
C[C@@H]1O[C@@H](O[C@H]2[C@H](Oc3cc(O)cc(/C=C/c4ccc(O)cc4)c3)O[C@H](CO)[C@@H](O)[C@@H]2O)[C@H](O)[C@H](O)[C@H]1O,9%,39%
C[C@@H]1O[C@@H](OC[C@H]2O[C@@H](Oc3cc(O)cc(/C=C/c4ccc(O)cc4)c3)[C@H](O)[C@@H](O)[C@@H]2O)[C@H](O)[C@H](O)[C@H]1O,11%,31%
C[C@@H]1O[C@@H](OC[C@H]2O[C@@H](Oc3cc(O)cc(/C=C\c4ccc(O)cc4)c3)[C@H](O)[C@@H](O)[C@@H]2O)[C@H](O)[C@H](O)[C@H]1O,0%,15%
OC[C@H]1O[C@@H](O[C@H]2[C@H](Oc3cc(O)cc(/C=C/c4ccc(O)cc4)c3)OC[C@@H](O)[C@@H]2O)[C@H](O)[C@@H](O)[C@@H]1O,5%,29%
C[C@@H]1O[C@@H](OC[C@H]2O[C@@H](Oc3cc(O)cc(/C=C/c4ccc(O)cc4)c3)[C@H](O[C@@H]3O[C@@H](C)[C@H](O)[C@@H](O)[C@H]3O)[C@@H](O)[C@@H]2O)[C@H](O)[C@H](O)[C@H]1O,5%,39%
C[C@@H]1O[C@@H](OC[C@H]2O[C@@H](Oc3cc(O)cc(/C=C\c4ccc(O)cc4)c3)[C@H](O[C@@H]3O[C@@H](C)[C@H](O)[C@@H](O)[C@H]3O)[C@@H](O)[C@@H]2O)[C@H](O)[C@H](O)[C@H]1O,8%,25%
COc1ccc(CCN(C)CCCC(C#N)(c2ccc(OC)c(OC)c2)C(C)C)cc1OC (configuration not stated),33%,81%
Oc1ccc(/C=C/c2cc(O)cc(O[C@@H]3O[C@H](CO[C@@H]4OC[C@@H](O)[C@H](O)[C@H]4O)[C@@H](O)[C@H](O)[C@H]3O)c2)cc1,4%,21%
